Data: ChEMBL document CHEMBL1944507, “Structure-activity relationships for amide-, carbamate-, and urea-linked analogues of the tuberculosis drug (6S)-2-nitro-6-{[4-(trifluoromethoxy)benzyl]oxy}-6,7-dihydro-5H-imidazo[2,1-b][1,3]oxazine (PA-824)” (J Med Chem, 2012)
Converted amounts (≈) assume the structure as drawn.

Experiments:
Type in all cases: functional
[1] = system: Mycobacterium tuberculosis; assay: Antimicrobial activity against Mycobacterium tuberculosis H37Rv ATCC 27294 harboring pFCA-lux AB gene measured under anaerobic condition after 11 days by luminescence analysis; conditions: H37Rv ATCC 27294, 264 h
Outline: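 LORA: luminescence-based low-oxygen-recovery assay on nonreplicating M. tb, 11-day anaerobic exposure. MIC is the mean of at least two independent determinations ± SD.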

[2] = system: Mycobacterium tuberculosis; assay: Ratio of MIC for PA-824 to compound MIC for Mycobacterium tuberculosis H37Rv ATCC 27294 harboring pFCA-lux AB gene measured under aerobic condition after 8 days by luminescence analysis
[3] = system: Mycobacterium tuberculosis; assay: Antimicrobial activity against Mycobacterium tuberculosis H37Rv ATCC 27294 harboring pFCA-lux AB gene measured under aerobic condition after 8 days by luminescence analysis; conditions: H37Rv ATCC 27294, 192 h
Outline: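 MABA: replicating M. tb H37Rv exposed to compound aerobically for 8 days. […] Mean of at least two independent determinations ± SD.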

SMILES | MIC [1] [µM] | Ratio [2] | MIC [3] [µM]
O=C(Nc1ccc(OC(F)(F)F)cc1)O[C@@H]1COc2nc([N+](=O)[O-])cn2C1 | 2.7 (≈ 1.05 µg/mL) | 4 | 0.12 (≈ 0.0466 µg/mL)
O=C(Nc1ccc(-c2ccc(OC(F)(F)F)cc2)cc1)O[C@@H]1COc2nc([N+](=O)[O-])cn2C1 | > 32 |  | 0.05 (≈ 0.0232 µg/mL)
O=C(NCc1ccc(-c2ccc(C(F)(F)F)cc2)cc1)N[C@@H]1COc2nc([N+](=O)[O-])cn2C1 | > 32 |  | 0.32 (≈ 0.148 µg/mL)
O=C(O[C@@H]1COc2nc([N+](=O)[O-])cn2C1)N1CC[C@H](Oc2ccc(OC(F)(F)F)cc2)C1 | 1.6 (≈ 0.733 µg/mL) |  | 0.06 (≈ 0.0275 µg/mL)
O=C(Nc1cccc(-c2ccc(C(F)(F)F)nc2)c1)O[C@@H]1COc2nc([N+](=O)[O-])cn2C1 | 2.9 (≈ 1.3 µg/mL) |  | 0.11 (≈ 0.0494 µg/mL)
O=C(NCc1ccc(-c2ccc(C(F)(F)F)cc2)cc1)O[C@@H]1COc2nc([N+](=O)[O-])cn2C1 | > 32 |  | 0.24 (≈ 0.111 µg/mL)
O=C(Cc1ccc(-c2ccc(F)cc2)cc1)N[C@@H]1COc2nc([N+](=O)[O-])cn2C1 | 11 (≈ 4.36 µg/mL) |  | 0.33 (≈ 0.131 µg/mL)
O=C(Nc1ccc(-c2ccc(F)nc2)cc1)O[C@@H]1COc2nc([N+](=O)[O-])cn2C1 | 4.3 (≈ 1.72 µg/mL) |  | 0.13 (≈ 0.0519 µg/mL)
O=[N+]([O-])c1cn2c(n1)OC[C@@H](OCc1ccc(OC(F)(F)F)cc1)C2 [PRETOMANID] | 2.6 (≈ 0.934 µg/mL) |  | 0.5 (≈ 0.18 µg/mL)
CN([C@@H]1COc2nc([N+](=O)[O-])cn2C1)S(=O)(=O)c1cccc(OC(F)(F)F)c1 | 64 (≈ 27 µg/mL) |  | 12 (≈ 5.07 µg/mL)
O=C(Nc1cccc(-c2ccc(F)nc2)c1)O[C@@H]1COc2nc([N+](=O)[O-])cn2C1 | 5.8 (≈ 2.32 µg/mL) |  | 0.24 (≈ 0.0958 µg/mL)
